pIC50: −log10 of the molar value. The source made the active and inactive calls. No cut-off for these calls is given here.
Assays:
[1] = In vitro antiproliferative activity against human H23 cells assessed as inhibition of cell proliferation after 72 hrs by MTT assay; assay type: functional, cell-based; details: NCI-H23, 72 h
NCI-H1703 [2] = assay: Increase in intracellular nitric oxide release in human NCI-H1703 cells at 10 uM after 30 mins by DAF-FM dye based luminescence spectrometer analysis; assay type: functional, cell-based
[3] = In vitro antiproliferative activity against human H460 cells assessed as inhibition of cell proliferation after 72 hrs by MTT assay; assay type: functional, cell-based; details: NCI-H460, 72 h
A549 [4] = assay: Retention time of the compound in human A549 cells at 10 uM by LC/MS/MS analysis; assay type: ADME, cell-based; details: a549, 10 µM
Method in brief: (§1)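 A549 cells plated in flasks overnight at 37 °C, then treated with 10 μM compound for varying times. Lysed by scraping in 10 mM HCl/acetonitrile, 5% sulfosalicylic acid added, centrifuged at 12000g for 15 min, filtered. Analyzed on a C18 column, 0.2 mL/min, H2O/acetonitrile/0.1% formic acid gradient, by Q-TOF LC/MS/MS in positive mode; extracted ion chromatograms at [M+H]+.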

NCI-H1703 [5] = assay: In vitro antiproliferative activity against human NCI-H1703 cells assessed as inhibition of cell proliferation after 72 hrs by MTT assay; assay type: functional, cell-based; details: NCI-H1703, 72 h
NCI-H1693 = assay: In vitro antiproliferative activity against human NCI-H1693 cells assessed as inhibition of cell proliferation after 72 hrs by MTT assay; assay type: functional, cell-based; details: NCI-H1693, 72 h
Tumour [6] = assay: Drug uptake in tumor of NCr nu/nu athymic mouse xenografted with human A549 cells at 92 umol/kg, iv administered two times a week for 4 weeks; assay type: ADME, organism-based, Neoplasm; details: in vivo, 672 h
Method in brief: (§2)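 A549 cells (RPMI 1640 + 10% FBS, ≤4 passages) harvested at 70–80% confluence, 5 × 10^6 cells in PBS implanted s.c.; at ~3 mm × 3 mm tumors, mice randomized into groups of 12. Tail-vein injection at 92 μmol/kg in 20 μL DMSO, twice weekly for 4 weeks; saline or DMSO controls. Tumors caliper-measured twice weekly, volume = π/2 × L × W². Tumors resected at end, frozen, extracted for metabolite analysis by LC/MS.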

NCI-H1792 = assay: In vitro antiproliferative activity against human NCI-H1792 cells assessed as inhibition of cell proliferation after 72 hrs by MTT assay; assay type: functional, cell-based; details: NCI-H1792, 72 h
NCI-H2122 = assay: In vitro antiproliferative activity against human NCI-H2122 cells assessed as inhibition of cell proliferation after 72 hrs by MTT assay; assay type: functional, cell-based; details: NCI-H2122, 72 h
[7] = In vitro antiproliferative activity against human NCI-H1568 cells assessed as inhibition of cell proliferation after 72 hrs by MTT assay; assay type: functional, cell-based; details: NCI-H1568, 72 h
A549 [8] = assay: Anticancer activity against human A549 cells xenografted in NCr nu/nu athymic mouse assessed as reduction of tumor growth at 92 umol/kg, iv administered two times a week for 4 weeks; assay type: functional, organism-based; method in brief: as §2
[9] = biological target: T1, Glutathione S-transferase A1 (Homo sapiens, UniProt P08263); assay: Ratio of prodrug activation in presence of GSH and recombinant GSTA1 (unknown origin) to prodrug activation in presence of GSH by UV-Visible spectrophotometry
T1 sequence (P08263 whole entry): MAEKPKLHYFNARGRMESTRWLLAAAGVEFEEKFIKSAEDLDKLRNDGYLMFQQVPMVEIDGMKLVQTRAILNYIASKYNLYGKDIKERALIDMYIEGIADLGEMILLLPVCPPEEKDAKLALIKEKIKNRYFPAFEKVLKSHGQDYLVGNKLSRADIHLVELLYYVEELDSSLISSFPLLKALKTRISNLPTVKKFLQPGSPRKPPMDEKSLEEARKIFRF
Method in brief: (§3)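 UV–vis kinetics at 37 °C in 0.1 M phosphate buffer, pH 7.4, with 50 μM DTPA and 4 mM GSH, with or without 40 nM recombinant GSTP1 or GSTA1. Substrate (typically 10 μM) added after thermal equilibration. Absorbance followed at 302 nm; first-order rate from an exponential fit. Ratios are k with enzyme over k with GSH alone.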

[10] = In vitro antiproliferative activity against human H441 cells assessed as inhibition of cell proliferation after 72 hrs by MTT assay; assay type: functional, cell-based; details: NCI-H441, 72 h
[11] = In vitro antiproliferative activity against human NCI-H1944 cells assessed as inhibition of cell proliferation after 72 hrs by MTT assay; assay type: functional, cell-based; details: NCI-H1944, 72 h
[12] = biological target: Glutathione S-transferase P (Homo sapiens, UniProt P09211); assay: Ratio of prodrug activation in presence of GSH and recombinant GSTP1 (unknown origin) to prodrug activation in presence of GSH by UV-Visible spectrophotometry; method in brief: as §3
Sequence of Glutathione S-transferase P (P09211 whole entry): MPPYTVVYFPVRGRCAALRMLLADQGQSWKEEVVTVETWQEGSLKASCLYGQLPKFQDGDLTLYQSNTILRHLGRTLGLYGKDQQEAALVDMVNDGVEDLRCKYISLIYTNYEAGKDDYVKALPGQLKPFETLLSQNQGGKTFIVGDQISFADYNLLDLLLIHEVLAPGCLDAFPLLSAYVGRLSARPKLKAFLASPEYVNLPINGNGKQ

NCI-H322M = assay: In vitro antiproliferative activity against human NCI-H322M cells assessed as inhibition of cell proliferation after 72 hrs by MTT assay; assay type: functional, cell-based
NCI-H1703 [13] = assay: Increase in intracellular reactive oxygen/nitrogen species in human NCI-H1703 cells at 10 uM after 60 mins by DCF-DA dye based luminescence spectrometer analysis; assay type: functional, cell-based
Method in brief: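 Cells in six-well plates (6 × 10^5/well) loaded with 5 μM DCF-DA in HBSS, 30 min at 37 °C, 5% CO2, then rinsed. Fresh HBSS with compound (10 μM) or DMSO control added. After 60 min cells scraped into HBSS; DCF fluorescence read at ex 488 / em 530 nm. At least three experiments, each at least in triplicate.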

A549 [14] = assay: In vitro antiproliferative activity against human A549 cells assessed as inhibition of cell proliferation after 72 hrs by MTT assay; assay type: functional, cell-based; details: A549, 72 h
Tumour [15] = assay: Drug metabolism in tumor of NCr nu/nu athymic mouse xenografted with human A549 cells assessed as metabolite formation at 92 umol/kg, iv administered two times a week for 4 weeks; assay type: ADME, organism-based, Neoplasm; details: in vivo, 672 h; method in brief: as §2
[16] = In vitro antiproliferative activity against human NCI-H2023 cells assessed as inhibition of cell proliferation after 72 hrs by MTT assay; assay type: functional, cell-based; details: NCI-H2023, 72 h
NCI-H2030 = assay: In vitro antiproliferative activity against human NCI-H2030 cells assessed as inhibition of cell proliferation after 72 hrs by MTT assay; assay type: functional, cell-based; details: NCI-H2030, 72 h
[17] = Prodrug activation assessed as GSH reactivity in aqueous phosphate buffer at pH 7.4 by UV-Visible spectrophotometer analysis; assay type: physicochemical
Method in brief: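 UV–vis kinetics at 37 °C in 0.1 M phosphate buffer, pH 7.4, with 50 μM DTPA and 4 mM GSH, with or without 40 nM recombinant GSTP1 or GSTA1. Substrate (typically 10 μM) added after thermal equilibration. Ratios are k with enzyme over k with GSH alone.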

Mus musculus = assay: Systemic toxicity in NCr nu/nu athymic mouse xenografted with human A549 cells assessed as body weight at 92 umol/kg, iv administered two times a week for 4 weeks (reference value: 25.0 +/-0.78 gms); assay type: organism-based; details: in vivo, 672 h
NCI-H1703 [18] = assay: Induction of apoptosis in human NCI-H1703 cells assessed as cleaved caspase-7 level at 5 to 25 uM by immunoblot analysis; assay type: functional, cell-based; details: 5 to […] uM
NCI-H1703 [19] = assay: Induction of DNA strand break damage in human NCI-H1703 cells at 5 uM after 24 hrs by comet assay; assay type: functional, cell-based
[20] = biological target: T2, Poly [ADP-ribose] polymerase 1 (Homo sapiens, UniProt P09874); assay: Inhibition of PARP-1 (unknown origin) assessed as incorporation of biotinylated poly ADP-ribose onto histone proteins measured without activation by GSH by colorimetric analysis
T2 sequence (P09874 whole entry): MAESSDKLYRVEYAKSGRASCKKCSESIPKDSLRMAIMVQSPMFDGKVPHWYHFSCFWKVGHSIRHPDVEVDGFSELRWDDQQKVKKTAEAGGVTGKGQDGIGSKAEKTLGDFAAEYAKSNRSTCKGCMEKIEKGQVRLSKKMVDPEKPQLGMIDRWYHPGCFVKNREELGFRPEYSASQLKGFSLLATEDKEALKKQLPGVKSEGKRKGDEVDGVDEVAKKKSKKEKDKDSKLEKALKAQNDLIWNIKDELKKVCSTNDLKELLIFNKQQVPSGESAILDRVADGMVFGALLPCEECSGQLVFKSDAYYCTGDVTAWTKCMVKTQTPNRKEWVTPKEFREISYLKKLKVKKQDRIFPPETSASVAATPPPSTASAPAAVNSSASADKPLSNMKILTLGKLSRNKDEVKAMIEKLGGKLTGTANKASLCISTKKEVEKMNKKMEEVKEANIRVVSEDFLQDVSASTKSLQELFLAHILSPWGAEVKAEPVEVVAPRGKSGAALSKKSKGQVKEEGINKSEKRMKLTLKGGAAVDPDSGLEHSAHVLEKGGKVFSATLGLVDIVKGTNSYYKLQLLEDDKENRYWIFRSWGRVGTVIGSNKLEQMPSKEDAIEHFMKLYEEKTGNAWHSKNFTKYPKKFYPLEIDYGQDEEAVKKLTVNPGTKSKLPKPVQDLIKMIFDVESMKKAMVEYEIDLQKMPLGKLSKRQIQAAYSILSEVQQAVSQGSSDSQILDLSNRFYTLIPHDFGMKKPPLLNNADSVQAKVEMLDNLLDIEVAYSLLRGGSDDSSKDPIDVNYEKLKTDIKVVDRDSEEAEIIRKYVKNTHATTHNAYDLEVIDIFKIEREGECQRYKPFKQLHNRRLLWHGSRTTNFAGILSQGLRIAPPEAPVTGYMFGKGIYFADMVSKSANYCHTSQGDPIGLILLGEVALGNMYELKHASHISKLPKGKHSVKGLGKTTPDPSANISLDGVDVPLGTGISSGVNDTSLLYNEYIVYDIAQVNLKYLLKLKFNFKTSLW
Method in brief: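 Colorimetric PARP assay kit measuring biotinylated poly(ADP-ribose) incorporation onto histones, run per the manufacturer's protocol. Absorbance read at 450 nm. Inhibitor tested over 0.01 nM–1 μM, prodrug given without GSH activation. At least three experiments, each at least in triplicate.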

A549 [21] = assay: Retention time of the compound in human A549 cells treated with 2-(2,4-dinitrophenoxy)-1-(4-(2-fluoro-5-((4-oxo-3,4-dihydrophthalazin-1-yl)methyl)benzoyl)piperazin-1-yl)diazene oxide at 10 uM by LC/MS/MS analysis; assay type: ADME, cell-based; details: a549, 10 µM; method in brief: as §1
[22] = biological target: T2, Poly [ADP-ribose] polymerase 1; assay: Inhibition of PARP-1 (unknown origin) assessed as incorporation of biotinylated poly ADP-ribose onto histone proteins by colorimetric analysis
NCI-H1355 = assay: In vitro antiproliferative activity against human NCI-H1355 cells assessed as inhibition of cell proliferation after 72 hrs by MTT assay; assay type: functional, cell-based; details: NCI-H1355, 72 h

Which results are given for `O=C(c1cc(Cc2n[nH]c(=O)c3ccccc23)ccc1F)N1CCN(/[N+]([O-])=N/Oc2ccc([N+](=O)[O-])cc2[N+](=O)[O-])CC1`?
pIC50 [1]: 5.08; Activity (NCI-H1703 [2]): Active; pIC50 [3]: 4.79; Retention_time (A549 [4]): 18.2 min; pIC50 (NCI-H1703 [5]): 5.37; pIC50 (NCI-H1693): 5.27; Drug uptake (Tumour [6]): Active; pIC50 (NCI-H1792): 4.90; pIC50 (NCI-H2122): 5.12; pIC50 [7]: 5.52; growth inhibition (GI) (A549 [8]): Active; Ratio [9]: 20.4; pIC50 [10]: 5.35; pIC50 [11]: 4.98; Ratio [12]: 10.6; pIC50 (NCI-H322M): 5.10; Activity (NCI-H1703 [13]): Active; pIC50 (A549 [14]): 4.87; Drug metabolism (Tumour [15]): metabolite_detected; pIC50 [16]: 4.82; pIC50 (NCI-H2030): 5.04; t1/2 [17]: 11.6 min; Activity (Mus musculus): 27.7 g; Activity (NCI-H1703 [18]): Active; Activity (NCI-H1703 [19]): Active; pIC50 [20]: 7.24

For `CNc1ccc(C(=O)Oc2cc(O/N=[N+](\[O-])N(C)C)c([N+](=O)[O-])cc2[N+](=O)[O-])cc1`, which Ratio [9] is on record?
Its Ratio is 3.7.

What about the Ratio [12] of the same compound?
The Ratio was 5.4.

What about the t1/2 [17] of the same compound?
Its t1/2 is 2 min.

Which Retention_time (A549 [21]) does the source give for `N[C@@H](CCC(=O)N[C@@H](CSc1ccc([N+](=O)[O-])cc1[N+](=O)[O-])C(=O)NCC(=O)O)C(=O)O` here?
Its Retention_time is 13.8 min.

Which Activity (Mus musculus) does the source give for `O=C(c1cc(Cc2n[nH]c(=O)c3ccccc23)ccc1F)N1CCN(C(=O)C2CC2)CC1` [OLAPARIB] here?
The Activity was 25.6 g.

What about the Activity (NCI-H1703 [18]) of the same compound?
Its Activity is “inactive”.

What does the source list for `O=C(c1cc(Cc2n[nH]c(=O)c3ccccc23)ccc1F)N1CCNCC1`?
Retention_time (A549 [21]): 11.9 min; pIC50 [22]: 8.16

With `O=C(c1cccc(Cc2n[nH]c(=O)c3ccccc23)c1)N1CCNCC1` as the compound, how does the pIC50 [22] read?
Its pIC50 is 7.52.

What does the source list for `O=C(c1cccc(Cc2n[nH]c(=O)c3ccccc23)c1)N1CCN(/[N+]([O-])=N/Oc2ccc([N+](=O)[O-])cc2[N+](=O)[O-])CC1`?
pIC50 [1]: 5.12; Activity (NCI-H1703 [2]): Active; pIC50 [3]: 4.86; pIC50 (NCI-H1703 [5]): 5.17; pIC50 (NCI-H1693): 5.28; pIC50 (NCI-H1355): 4.94; pIC50 (NCI-H1792): 4.85; pIC50 (NCI-H2122): 4.95; pIC50 [7]: 5.19; pIC50 [10]: 5.09; pIC50 [11]: 4.85; pIC50 (NCI-H322M): 5.05; Activity (NCI-H1703 [13]): Active; pIC50 (A549 [14]): 4.77; pIC50 [16]: 4.71; pIC50 (NCI-H2030): 4.86; t1/2 [17]: 11.2 min; pIC50 [20]: 6.91

— ChEMBL document CHEMBL3232734, “Nitric oxide (NO) releasing poly ADP-ribose polymerase 1 (PARP-1) inhibitors targeted to glutathione S-transferase P1-overexpressing cancer cells” (J Med Chem, 2014)
